IMP-1 inhibitor – IMP-1 metallo-beta-lactamase inhibitors, primary screen, biochemical, epi-absorbance readout, Pseudomonas aeruginosa enzyme; metallo-beta-lactamase IMP-1 (Pseudomonas aeruginosa); purified IMP-1, nitrocefin hydrolysis, epi-absorbance fluorescence; inhibition, % at 5.6 µM; 0.45% of 290,000 active; AID 1556, 2009;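 active means inhibition above the mean plus 3 SD of all compounds in the same screening run, cut at about 4.5% in these data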
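System: purified IMP-1 / Input: IMP-1 dispensed at 0.2 nM / Medium: 50 mM HEPES pH 7.1, 50 µM ZnSO4, 0.05% Brij 35 / Timing: 15 min enzyme–compound preincubation, then 25 min nitrocefin reaction, 25 °C / Technique: plate fluorescence quenching by hydrolysis product, ex 480/em 530 nm / Repeats: singlicate testing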
pPAFAH FP inh – pPAFAH enzyme inhibitors, primary screen, biochemical, fluorescence polarization, human. Platelet-activating factor acetylhydrolase (Homo sapiens), Q13093. recombinant pPAFAH, FP-rhodamine probe fluorescence polarization. inhibition, % at 3.39 µM. 1.5% of 330,000 active. AID 463082, 2010;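 active means inhibition above the mean inhibition across the screen plus 3 SD, cut at about 25% in these data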;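 further: inhibitors block binding of the rhodamine activity-based probe so polarization drops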
Target sequence (Q13093 whole entry, looked up): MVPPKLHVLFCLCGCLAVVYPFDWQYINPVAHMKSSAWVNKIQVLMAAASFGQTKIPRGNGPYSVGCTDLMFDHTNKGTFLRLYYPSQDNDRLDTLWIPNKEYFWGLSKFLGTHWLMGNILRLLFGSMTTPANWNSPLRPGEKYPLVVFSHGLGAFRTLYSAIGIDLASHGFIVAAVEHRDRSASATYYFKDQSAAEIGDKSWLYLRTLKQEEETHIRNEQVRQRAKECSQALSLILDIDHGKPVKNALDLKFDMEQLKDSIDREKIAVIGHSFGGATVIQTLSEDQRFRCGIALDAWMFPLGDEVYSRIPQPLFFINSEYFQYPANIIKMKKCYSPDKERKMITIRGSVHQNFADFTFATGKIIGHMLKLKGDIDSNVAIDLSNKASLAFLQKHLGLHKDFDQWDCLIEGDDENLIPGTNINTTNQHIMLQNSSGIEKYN
PAFAH1B3 inh – PAFAH1B3 enzyme inhibitors, primary screen, biochemical, fluorescence polarization, human; Platelet-activating factor acetylhydrolase IB subunit alpha1 (Homo sapiens), Q15102; recombinant PAFAH1B3, FP-rhodamine probe; inhibition, % at 3.39 µM; 0.28% of 340,000 active; AID 492972, 2010;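 active means inhibition above the screen-wide average of all tested compounds plus 3 SD, cut at about 25% in these data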
Target sequence (Q15102 whole entry, looked up): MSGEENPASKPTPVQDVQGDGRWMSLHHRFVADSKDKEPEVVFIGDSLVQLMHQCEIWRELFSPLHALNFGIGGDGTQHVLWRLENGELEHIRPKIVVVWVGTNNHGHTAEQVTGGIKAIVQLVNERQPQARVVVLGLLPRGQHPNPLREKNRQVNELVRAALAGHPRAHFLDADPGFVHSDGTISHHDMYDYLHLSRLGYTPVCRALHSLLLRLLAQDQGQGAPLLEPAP
PAFAH1B2 FP inh – PAFAH1B2 enzyme inhibitors, primary screen, biochemical, fluorescence polarization, human; 1.2% of 340,000 active; Platelet-activating factor acetylhydrolase IB subunit alpha2 (Homo sapiens), P68402; recombinant PAFAH1B2, FP-rhodamine activity probe; inhibition, % at 3.39 µM;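 active means inhibition above the mean of all tested compounds plus 3 SD, cut at about 24% in these data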
PAFAH2 inh – PAFAH2 enzyme inhibitors, primary screen, biochemical, fluorescence polarization, human; Platelet-activating factor acetylhydrolase 2, cytoplasmic (Homo sapiens), Q99487; recombinant PAFAH2, FP-rhodamine activity probe; inhibition, % at 3.39 µM; 0.99% of 340,000 active;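 active means inhibition above the mean over all tested compounds plus 3 SD, cut at about 30% in these data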;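 further: inhibitors block probe labeling of enzyme so polarization drops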
VIM-2 inhibitor – VIM-2 metallo-beta-lactamase inhibitors, primary screen, biochemical, epi-absorbance readout, Pseudomonas aeruginosa enzyme | AID 1527, 2009 | purified VIM-2, nitrocefin hydrolysis, epi-absorbance fluorescence | inhibition, % at 5.6 µM | 0.89% of 290,000 active;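 active means inhibition above the mean of all tested compounds plus 3 SD, cutoff set per screening run, cut at about 7.5% in these data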;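 further: red hydrolysis product quenches plate fluorescence so inhibitors raise well fluorescence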
PAFAH2 confirm – PAFAH2 enzyme inhibitors, confirmation, biochemical, fluorescence polarization, human; inhibition, % at 3.39 µM; AID 493030, 2011; shares compounds with PAFAH2 inh; 65% of 2,300 active; recombinant PAFAH2, FP-rhodamine activity probe;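 active means mean inhibition over three repeats above a set limit taken from the earlier primary screen, cut at about 30% in these data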;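 further: inhibitor blocks binding of rhodamine activity probe so polarization falls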
Of the large screens only hits and unclear results are named; the others gave an inactive call (follow-up assays come after a bar, where shown). Sampled rows, rich in hits. Any-hit rate of the full collection: about 3.6%.

O=C(OCCN=C1NS(=O)(=O)c2ccccc21)c1ccccc1F	none
c1ccc(C2Nc3cccc4cccc(c34)N2)cc1	none
O=C(CCCC(=O)Nc1cccc(Br)c1)N/N=C/c1cc([N+](=O)[O-])ccc1O	none
Cc1c(NC(=O)c2cccc(NC(=O)COc3cccc(Br)c3)c2)c(=O)n(-c2ccccc2)n1C	none (no result: IMP-1 inhibitor, VIM-2 inhibitor)
CCCCOC(=O)n1c(=O)oc2ccc(S(=O)(=O)N3CCCCC3)cc21	PAFAH2 inh 66 | PAFAH2 confirm 61
CC(=O)Nc1ccc(NC(=O)C(C)OC(=O)/C=C/c2cnc3ccccc3n2)cc1 (configuration not stated)	none
CCNC(=O)c1c(NC(=O)c2cc(-c3cc(C)cc(C)c3O)n[nH]2)sc2c1CCCC2	none (no result: IMP-1 inhibitor, pPAFAH FP inh, VIM-2 inhibitor)
Nc1c(N(CCC2=CCCCC2)C(=O)Cc2ccccc2F)c(=O)[nH]c(=O)n1Cc1ccccc1	none (no result: IMP-1 inhibitor, VIM-2 inhibitor)
Cc1cc(C(=O)NC2CCCc3c2cnn3-c2cccc(C)c2C)n(C)n1 (configuration not stated)	none
CC(Sc1nnc(-c2ccncc2)n1-c1ccc(F)cc1)C(=O)NC1CC1 (configuration not stated)	none (no result: IMP-1 inhibitor, VIM-2 inhibitor)
CCc1ccc(CCC(=O)Nc2ccc(Cl)cc2)o1	none
CSc1ncccc1C(=O)OCC(=O)NC1CCCCC1	PAFAH2 inh 38 (no result: IMP-1 inhibitor, VIM-2 inhibitor) | PAFAH2 confirm 36
COc1ccc(OCCCC(=O)Nc2ccc(S(=O)(=O)N3CCOCC3)cc2)cc1	none (no result: IMP-1 inhibitor, VIM-2 inhibitor)
Oc1ccccc1/C=N/NC(=S)NC1CC2CC1C1C=CCC21 (configuration not stated)	PAFAH2 inh 52 | PAFAH2 confirm inactive
COc1cc(CNc2ccc(N3CCOCC3)cc2)cc(Br)c1OC	none
CCOc1ccc2noc3c2c1C(=O)c1ccccc1-3	PAFAH2 inh 31.4 | PAFAH2 confirm inactive
COc1ccc2[nH]c(=O)c(CN(Cc3nnnn3Cc3ccco3)C3CCCCC3)cc2c1	none
CC(C)c1ccc(NC(=O)COC(=O)CC2CCCC2)cc1	PAFAH2 inh 54 (no result: IMP-1 inhibitor, VIM-2 inhibitor) | PAFAH2 confirm inactive
Nc1cc(Cl)ccc1C(=O)OCC(=O)NC1CCCCCCC1	PAFAH2 inh 47 (no result: IMP-1 inhibitor, VIM-2 inhibitor) | PAFAH2 confirm 41
COc1cc2nc(COc3ccccc3[N+](=O)[O-])oc(=O)c2cc1OC	PAFAH2 inh 50 | PAFAH2 confirm 69
C=CCn1c(C)cc(C(=O)COC(=O)/C=C/c2ccc(OC)cc2)c1C	PAFAH2 inh 62.3 | PAFAH2 confirm 57.4
CCOC(=O)N1CCN(C(=O)c2cccc(S(=O)(=O)Nc3ccc(F)cc3)c2)CC1	none (no result: IMP-1 inhibitor, pPAFAH FP inh, VIM-2 inhibitor)
Cc1cccc(C(=O)N2CCN(Cc3nc4sc5c(c4c(=O)[nH]3)CCCC5)CC2)c1	none
O=C(COC(=O)CC1CCCC1)Nc1ccc(Br)cc1F	PAFAH2 inh 47 (no result: IMP-1 inhibitor, VIM-2 inhibitor) | PAFAH2 confirm 41
C/C(=N\NC(=O)c1ccccn1)C12CC3CC(CC(C3)C1)C2	PAFAH2 inh 38 | PAFAH2 confirm inactive
COc1ccc(C(=O)OCC(=O)NC2CC2)cc1S(=O)(=O)N1CCOCC1	PAFAH2 inh 51.7 | PAFAH2 confirm 38.7
Cc1ccc(C(=O)OCC(=O)NC(C)c2ccccc2)s1 (configuration not stated)	PAFAH2 inh 78 (no result: IMP-1 inhibitor, VIM-2 inhibitor) | PAFAH2 confirm 69
O=C(CCN1C(=O)/C(=C\c2ccccc2F)SC1=S)Nc1ccc(C(=O)O)c(O)c1	none
CCN(CC)S(=O)(=O)c1cccc(C(=O)N[C@H](C(=O)OCC(=O)Nc2ccccc2)C(C)C)c1	PAFAH2 inh 51 | PAFAH2 confirm 39
CC(NC(=O)COC(=O)c1ccccc1F)C1CC2CCC1C2 (configuration not stated)	PAFAH2 inh 75.9 (no result: IMP-1 inhibitor, VIM-2 inhibitor) | PAFAH2 confirm 63.4
COc1ccc(OC)c(/C=C2\SC(=S)N(C(C(=O)O)c3ccccc3)C2=O)c1 (configuration not stated)	IMP-1 inhibitor 4.8, PAFAH2 inh 32 | PAFAH2 confirm inactive
CN(CC(=O)Nc1cccc(F)c1)C(=O)c1cccc(S(=O)(=O)N2CCN(c3ccc(F)cc3)CC2)c1	none (no result: IMP-1 inhibitor, pPAFAH FP inh, VIM-2 inhibitor)
CC1CCCCC1NC(=O)COC(=O)c1cccn1C (configuration not stated)	PAFAH2 inh 85.5 (no result: IMP-1 inhibitor, VIM-2 inhibitor) | PAFAH2 confirm 67.8
CSc1ccccc1NC(=O)CSc1nnc(CNC(=O)c2ccccc2F)n1C	none
O=C(O)c1ccc(Cl)c(S(=O)(=O)NC(Cc2c[nH]c3ccccc23)C(=O)O)c1 (configuration not stated)	none
COc1ccc(NC2CC(=O)N(c3ccccc3)C2=O)cc1 (configuration not stated)	PAFAH2 inh 41 | PAFAH2 confirm inactive
Cc1nc(NC(=O)COC(=O)CCc2ccccc2)c(Cl)cc1Cl	none (no result: IMP-1 inhibitor, VIM-2 inhibitor)
CC(C)(C)c1ccc(C2/C(=C(\O)c3ccc4c(c3)OCCO4)C(=O)C(=O)N2CCCN2CCOCC2)cc1 (configuration not stated)	none
CCc1ccc(NC(=O)CSc2nc3ccccc3c(=O)n2CCCC(=O)NCCCN2CCOCC2)cc1	PAFAH2 inh 196 | PAFAH2 confirm inactive
CN(C)S(=O)(=O)c1cccc(C(=O)OCC(=O)NCc2ccccc2)c1	PAFAH2 inh 30 | PAFAH2 confirm inactive
O=C(NCC(=O)N1CCOCC1)c1ccc(Cl)cc1	none
CCN(C(=O)c1ccc2c(c1)OCO2)C12CC3CC(CC(C3)C1)C2	PAFAH2 inh 40 (no result: IMP-1 inhibitor, VIM-2 inhibitor) | PAFAH2 confirm 35
CCOc1ncccc1C(=O)OCC(=O)NC1CCCCCC1	PAFAH2 inh 84 (no result: IMP-1 inhibitor, pPAFAH FP inh, VIM-2 inhibitor) | PAFAH2 confirm 79
COc1cc(C(=O)OCC(=O)Nc2cccc(S(=O)(=O)N3CCOCC3)c2)ccc1OCC(C)C	PAFAH2 inh 46.4 (no result: IMP-1 inhibitor, VIM-2 inhibitor) | PAFAH2 confirm 43.7
C=CCn1c(C)cc(C(=O)COC(=O)/C=C/c2cccc(OC)c2)c1C	PAFAH2 inh 54.7 | PAFAH2 confirm 45.7
CC(=O)c1cccc(NC(=O)Cn2cnc(S(=O)(=O)N3CCCC3)c2)c1	none
CCn1c(SCC(=O)c2ccc(O)c(O)c2)nnc1-c1ccccc1OC	pPAFAH FP inh 29, PAFAH2 inh 42 | PAFAH2 confirm inactive
CCOc1ccc(OCCCC(=O)N2CCN(S(=O)(=O)c3ccccc3C#N)CC2)cc1	none (no result: IMP-1 inhibitor, VIM-2 inhibitor)
Cc1ccc2occ(/C=N/NC(=O)c3ccc(O)cc3)c(=O)c2c1	none (no result: pPAFAH FP inh)
Cc1ccc(NC(=O)CSc2nc3ccccc3c(=O)n2CCCC(=O)NCCCN2CCOCC2)cc1C	none
CCn1c(SCC(=O)NC2CCCCC2)nnc1-c1cccs1	none

Bioassay records as filed in PubChem.
